Laboratory results from PMC5564211 (European journal of medicinal chemistry, 2017).

Assays:
α1-adrenoceptors = assay: [3H]prazosin binding displacement; parameters: species or system mouse; conditions: [3H]prazosin displacement; for IC50: values as rounded in text
How it was run: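 Competition binding against 1.5 nM [³H]prazosin in mouse hippocampal homogenate, with test compound added over a range of concentrations to build concentration–effect displacement curves. IC50 is derived by non-linear regression curve fitting. Each ligand's fitted curve is compared statistically with reference-ligand curves.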

mouse [1] = conditions: mice, previously published studies; cited from earlier work
mouse [2] = assay: Antidepressant-like activity assay; format: in vivo; conditions: mice, TST, given alone without SSRI
How it was run: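 Mice given test compound were scored for immobility time in the tail suspension test. A saline-treated group served as control. Groups were compared with saline by one-way ANOVA with Dunnett's post-hoc test, with significance set at P < 0.05.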

mouse [3] = assay: Locomotor activity assay; format: in vivo; conditions: mice; for effect on locomotion compared with the same dose of D-22: 1 mg/kg ip, one-way ANOVA, Dunnett's test

| Molecule | independent antidepressant-like activity (reduction in immobility time) (mouse [2]) | IC50 (α1-adrenoceptors) [µM] | other results |
| --- | --- | --- | --- |
| C[C@]12C[C@H](O)[C@H]3[C@@H](CCC4=CC(=O)CC[C@@]43C)[C@@H]1CC[C@@H]2C(=O)CO [Corticosterone, corticosterone, reference compound] | – | – | inhibition at adrenoceptors (α1-adrenoceptors): weak inhibitor |
| CCN1/C(=C/c2ccc3ccccc3[n+]2CC)C=Cc2ccccc21.[I-] [D-22, decynium-22, reference compound] | none of the analogues, including D-22, displayed antidepressant-like activity | – | effect on immobility time (mouse [1]): without effect on immobility time unless paired with an SSRI; effect on locomotor activity (mouse [3]; 0.1 mg/kg ip, p=0.44): not at 0.1 mg/kg; effect on locomotor activity (mouse [3]; 1.0 mg/kg ip, cumulative beam breaks 60 to 120 minutes following injection): completely suppressed locomotor activity |
| CCN1/C(=C/c2ccc3cc(Cl)ccc3[n+]2CC)C=Cc2ccccc21.[I-] [analogue 6, (E)-6-Chloro-1-ethyl-2-((1-ethylquinolin-2(1H)-ylidene)methyl)quinolinium iodide] | impart independent antidepressant-like activity | 0.5 | effect on locomotion compared with the same dose of D-22 (mouse [3]): affected locomotion significantly less than D-22 |
| (E)-1-Ethyl-2-((1-ethylquinolin-2(1H)-ylidene)methyl)-6-fluoro-4a,8a-dihydro quinolinium iodide [analogue 5] | impart independent antidepressant-like activity | 0.3 | – |
| CC(C)[n+]1ccc(/C=C2/C=Cc3ccccc3N2C)c2ccccc21.O=C([O-])C(F)(F)F [analogue 2, 1-Methyl-1′-isopropyl-2,4′-cyanine trifluoroacetate] | do not impart independent antidepressant-like activity | ~1 | – |
| (E)-1-Ethyl-2-((1-ethylquinolin-2(1H)-ylidene)methyl)-6-iodo-4a,8a-dihydro-quinolinium iodide [analogue 7] | do not impart independent antidepressant-like activity | 0.7 | effect on locomotion compared with the same dose of D-22 (mouse [3]): affected locomotion significantly less than D-22 |
| CCOc1ccccc1OCCN[C@H](C)Cc1ccc(OC)c(S(N)(=O)=O)c1 [Tamsulosin, tamsulosin, reference compound] | – | ~0.002 | – |
| CN1/C(=C\c2cc[n+](C)c3ccccc23)C=Cc2ccccc21.O=C([O-])C(F)(F)F [analogue 1, 1,1′-Dimethyl-2,4′-cyanine trifluoroacetate] | do not impart independent antidepressant-like activity | – | – |
